For ten compounds, EC50 and CC50 results are on record in ChEMBL document CHEMBL1138856, “Synthesis and anti-human immunodeficiency virus activity of 4'-branched (+/-)-4'-thiostavudines” (J Med Chem, 2006).

Series [1] has as its system Human immunodeficiency virus 1. Nature of the series: Antiviral activity against HIV1 3B in MT4 cells by MTT assay. Type of series: functional, organism-based.
Series [2] is described as follows: Cytotoxicity against MT4 cells MTT assay. Particulars: human. Type of series: cell-based. Put shortly: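 Mock-infected MT-4 cells were cultured with various compound concentrations in parallel with the antiviral assay (4 days, 37 °C). Viability was read by MTT. The value is the concentration reducing viability by 50%.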
Setting [3] is: Human immunodeficiency virus 1, 3B, MT4.

For the compound `C#C[C@@]1(CO)C=C[C@H](n2cc(C)c(=O)[nH]c2=O)S1` (racemic), the response in series [1] (mt4) was half-maximal at 0.74 µM (EC50). Turning to `Cc1cn([C@H]2C=CC(CO)(CO)S2)c(=O)[nH]c1=O` (racemic), the EC50 (usually the concentration giving half of the maximal effect) in series [1] (setting [3]) is > 100 µM. For the same compound, the CC50 – broadly, the concentration at which the toxic effect on the cells reaches its halfway point – in series [2] was > 100 µM.

`COC(=O)[C@@]1(CO)C=C[C@H](n2cc(C)c(=O)[nH]c2=O)S1` (racemic): in series [1] (setting [3]), the EC50 is > 100 µM. Also, the half-maximal cytotoxic concentration (CC50) in series [2] was > 100 µM. As for `Cc1cn([C@H]2C=C[C@@](C#N)(CO)S2)c(=O)[nH]c1=O` (racemic), the 50% effective concentration (EC50) in series [1] (setting [3]) was 7.6 µM. The half-maximal cytotoxic concentration (CC50) in series [2] is > 100 µM.

Regarding `Cc1cn([C@H]2C=C[C@](CO)(C(N)=O)S2)c(=O)[nH]c1=O` (racemic), the EC50 in series [1] (setting [3]) is > 100 µM. The CC50 in series [2] is > 100 µM. With `C=C[C@@]1(CO)C=C[C@H](n2cc(C)c(=O)[nH]c2=O)S1` (racemic), the concentration giving a half-maximal response (EC50) in series [1] (setting [3]) is > 100 µM. Also, the CC50 in series [2] was > 100 µM. In the case of `C#C[C@@]1(CO)C=C[C@H](n2cc(C)c(=O)[nH]c2=O)S1` (stereo in doubt; (+)-29), the EC50 in series [1] (mt4) is > 20 µM. For the same compound, the CC50 in series [2] is > 100 µM. `C#C[C@@]1(CO)C=C[C@H](n2cc(C)c(=O)[nH]c2=O)S1` (stereo in doubt; (-)-29) returned an EC50 in series [1] (mt4) of 0.37 µM. In turn, `C#C[C@@]1(CO)C=C[C@H](n2cc(C)c(=O)[nH]c2=O)O1` [CENSAVUDINE] gave a half-maximal effective concentration (EC50) in series [1] (setting [3]) of 0.06 µM. Moreover, in series [2], the cytotoxic concentration (CC50) was > 100 µM. The corresponding values for `Cc1cn([C@H]2C=C[C@@H](CO)O2)c(=O)[nH]c1=O` [STAVUDINE] are 0.51 µM and > 100 µM.
